Experimental data from ChEMBL document CHEMBL3804829, “Two New Faces of Amifostine: Protector from DNA Damage in Normal Cells and Inhibitor of DNA Repair in Cancer Cells” (J Med Chem, 2016).
Calls of active or inactive are those of the source.

What was measured:
NHDF [1] = assay: Protection against DNA damage in gamma irradiated human NHDF assessed as decrease in median number of gammaH2AX/53BP1 foci per nucleus at 4 mM preincubated for 15 mins followed by gamma irradiation measured after 60 mins by confocal fluorescence microscopic analysis relative to control; type: functional; design: scale not given: the % may be the effect or the level left
Method in brief: (§1)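 NHDF fibroblasts or MCF7 cells, with or without 4 mM amifostine added 15 min before 1 Gy γ-irradiation. Sampled at 5, 60 and 120 min post-irradiation and fixed in paraformaldehyde to keep nuclei 3D-intact. γH2AX and 53BP1 were immunodetected and imaged by high-resolution confocal microscopy. A DSB was scored only as a γH2AX focus colocalizing with 53BP1 above a minimum size set for each time point. Read-out: median foci per nucleus.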

NHDF [2] = assay: Protection against DNA damage in gamma irradiated human NHDF assessed as decrease in double strand breakage of DNA at 4 mM preincubated for 15 mins followed by gamma irradiation measured after 5 mins by neutral comet assay; type: functional, cell-based
MCF7 [3] = assay: Induction of DNA damage in gamma irradiated human MCF7 cells assessed as increase in double strand breakage of DNA at 4 mM preincubated for 15 mins followed by gamma irradiation measured after 5 mins by neutral comet assay; type: functional, cell-based
NHDF [4] = assay: Induction of DNA DSB repair in gamma irradiated human NHDF assessed as median number of […]/53BP1 foci per nucleus at 4 mM preincubated for 15 mins followed by gamma irradiation measured after 60 mins by confocal fluorescence microscopic analysis relative to control; type: functional
Method in brief: (§2)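 Cells received 4 mM drug 15 min before 1 Gy γ-irradiation and were sampled at 5, 60 and 120 min post-irradiation. They were fixed in paraformaldehyde to keep nuclei in 3D and immunostained for γH2AX and 53BP1. Imaging used high-resolution confocal microscopy. A DSB was scored only where a γH2AX focus colocalized with 53BP1 and met a minimum size set separately for each time point. The read-out was median foci per nucleus against untreated irradiated cells.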

MCF7 [5] = assay: Drug uptake in human MCF7 cells at 4 mM after 20 to 75 mins by LC-MS/MS analysis; type: ADME, cell-based; conditions: mcf7, 4000 µM
NHDF [6] = assay: Drug uptake in human NHDF at 4 mM after 20 to 75 mins by LC-MS/MS analysis; type: ADME, cell-based; conditions: 4000 µM
MCF7 [7] = assay: Decrease in median number of […]/53BP1 foci per nucleus in gamma irradiated human MCF7 cells at 4 mM preincubated for 15 mins followed by gamma irradiation measured after 5 mins by confocal fluorescence microscopic analysis relative to control; type: functional; design: scale not given: the % may be the effect or the level left; method in brief: as §2
MCF7 [8] = assay: Decrease in median number of […]/53BP1 foci per nucleus in gamma irradiated human MCF7 cells at 4 mM preincubated for 15 mins followed by gamma irradiation measured after 60 mins by confocal fluorescence microscopic analysis relative to control; type: functional; design: scale not given: the % may be the effect or the level left; method in brief: as §2
NHDF [9] = assay: Protection against DNA damage in gamma irradiated human NHDF assessed as decrease in median number of gammaH2AX/53BP1 foci per nucleus at 4 mM preincubated for 15 mins followed by gamma irradiation measured after 5 mins by confocal fluorescence microscopic analysis relative to control; type: functional; design: scale not given: the % may be the effect or the level left; method in brief: as §1
NHDF [10] = assay: Induction of DNA DSB repair in gamma irradiated human NHDF at 4 mM preincubated for 15 mins followed by gamma irradiation measured after 60 to 120 mins by neutral comet assay; type: functional, cell-based
MCF7 [11] = assay: Reduction of DNA DSB repair in gamma irradiated human MCF7 cells at 4 mM preincubated for 15 mins followed by gamma irradiation measured after 60 to 120 mins by neutral comet assay; type: functional, cell-based
[12] = Prodrug conversion in human NHDF cells assessed as ALP-mediated WR-1065 formation at 4 mM after 20 to 75 mins by LC-MS/MS analysis; type: ADME, cell-based; conditions: 4000 µM
MCF7 [13] = assay: Induction of DNA damage in gamma irradiated human MCF7 cells assessed as median number of […]/53BP1 foci per nucleus at 4 mM preincubated for 15 mins followed by gamma irradiation measured after 60 mins by confocal fluorescence microscopic analysis relative to control
[14] = Prodrug conversion in human MCF7 cell supernatants assessed as ALP-mediated WR-1065 formation at 4 mM after 20 to 75 mins by LC-MS/MS analysis; type: ADME, cell-based; conditions: mcf7, 4000 µM
[15] = Ratio of prodrug conversion in human NHDF assessed as ALP-mediated WR-1065 formation at 75 mins to prodrug conversion in human MCF7 cells assessed as ALP-mediated WR-1065 formation at 75 mins; type: ADME, cell-based; conditions: mcf7, 1.25 h
[16] = Prodrug conversion in human MCF7 cells assessed as ALP-mediated WR-1065 formation at 4 mM after 20 to 75 mins by LC-MS/MS analysis; type: ADME, cell-based; conditions: mcf7, 4000 µM
NHDF [17] = assay: Induction of DNA DSB repair in gamma irradiated human NHDF assessed as median number of […]/53BP1 foci per nucleus preincubated for 15 mins followed by gamma irradiation measured after 120 mins by confocal fluorescence microscopic analysis relative to control; type: functional, cell-based; method in brief: as §1
[18] = Ratio of prodrug conversion in human NHDF assessed as ALP-mediated WR-1065 formation at 20 mins to prodrug conversion in human MCF7 cells assessed as ALP-mediated WR-1065 formation at 20 mins; type: ADME, cell-based; conditions: mcf7, 20 min
NHDF [19] = assay: Induction of DNA DSB repair in gamma irradiated human NHDF assessed as decrease in median number of […]/53BP1 foci per nucleus at 4 mM preincubated for 15 mins followed by gamma irradiation measured after 60 mins by confocal fluorescence microscopic analysis relative to 5 mins postirradiation; type: functional; design: scale not given: the % may be the effect or the level left
Method in brief: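 NHDF fibroblasts, with or without 4 mM amifostine 15 min before 1 Gy γ-rays, fixed in paraformaldehyde (3D-preserved). γH2AX foci colocalizing with 53BP1 and above a size threshold set per time point were counted by high-resolution confocal microscopy. Repair efficiency was taken as the median DSBs per nucleus at 5 min minus that at 60 min post-irradiation.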

[20] = Ratio of prodrug conversion in human NHDF supernatants assessed as ALP-mediated WR-1065 formation at 20 mins to prodrug conversion in human MCF7 cell supernatants assessed as ALP-mediated WR-1065 formation at 20 mins; type: ADME, cell-based; conditions: mcf7, 20 min
MCF7 [21] = assay: Reduction of DNA DSB repair in gamma irradiated human MCF7 cells assessed as median number of […]/53BP1 foci per nucleus at 4 mM preincubated for 15 mins followed by gamma irradiation measured after 60 mins by confocal fluorescence microscopic analysis relative to control; type: functional; design: scale not given: the % may be the effect or the level left; method in brief: as §1
[22] = Ratio of prodrug conversion in human NHDF supernatants assessed as ALP-mediated WR-1065 formation at 75 mins to prodrug conversion in human MCF7 cell supernatants assessed as ALP-mediated WR-1065 formation at 75 mins; type: ADME, cell-based; conditions: mcf7, 1.25 h
MCF7 [23] = assay: Induction of DNA damage in gamma irradiated human MCF7 cells assessed as increase in median number of […]/53BP1 foci per nucleus at 4 mM preincubated for 15 mins followed by gamma irradiation measured after 60 to 120 mins by confocal fluorescence microscopic analysis; type: functional, cell-based; method in brief: as §1

## NCCCNCCS [WR-1065]
NHDF [1]
  Activity: 50%
NHDF [2]
  Activity: Active
MCF7 [3]
  Activity: inactive
NHDF [4]
  Activity: 17.7%
MCF7 [5]
  Drug uptake: > 90%
NHDF [6]
  Drug uptake: > 90%
MCF7 [7]
  Activity: 75%
MCF7 [8]
  Activity: 82.9%
NHDF [9]
  Activity: 65.2%
NHDF [10]
  Activity: Active
MCF7 [11]
  Activity: Active

## NCCCNCCSP(=O)(O)O [AMIFOSTINE]
[12]
  Drug metabolism: metabolite_detected
MCF7 [13]
  Activity: 137.5%
[14]
  Drug metabolism: metabolite_detected
[15]
  Ratio: 1.47
[16]
  Drug metabolism: metabolite_detected
NHDF [1]
  Activity: 61.9%
NHDF [2]
  Activity: Active
NHDF [17]
  Activity: Active
[18]
  Ratio: 2.56
NHDF [19]
  Activity: 10%
NHDF [9]
  Activity: 75.8%
[20]
  Ratio: 1.62
MCF7 [21]
  Activity: 20.7%
NHDF [10]
  Activity: Active
[22]
  Ratio: 2.17
MCF7 [23]
  Activity: Active
MCF7 [11]
  Activity: Active
